Assay outcomes deposited in PubChem by Broad Institute.
Compounds with a hit are over-represented: about 2.1% of the library has one in this group of screens.
FGF22 binding = FGF22 (human) thermal shift binding; 340,000 tested, 1.5% active; activity (Tm shift, normalised), % at 9.99 µM; Q9HCT0; recombinant FGF22 thermal shift, SYPRO orange fluorescence; percent of sucrose octasulfate shift, DMSO zero;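 active = mean Tm shift, scaled 0 neutral to 100 positive control, at about 1.3% or above, every replicate too, limit read from the data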
Target sequence (Q9HCT0 whole entry, looked up): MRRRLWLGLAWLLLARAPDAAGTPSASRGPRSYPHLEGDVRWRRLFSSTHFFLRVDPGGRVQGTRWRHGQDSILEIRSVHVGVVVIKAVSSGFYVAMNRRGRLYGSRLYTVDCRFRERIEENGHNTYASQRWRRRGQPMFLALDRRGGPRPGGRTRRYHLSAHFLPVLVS
FN deposit inh = fibronectin deposition inhibition. inhibition, % at 12.6 µM. 350,000 tested, 0.086% active. AID 743247. AH1F fibroblasts, Alexa488-fibronectin deposition fluorescence, overnight;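 active = mean inhibition across replicates of 30% or more, regardless of how many single replicates reach that level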
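Assay system: AH1F fibroblasts / Quantity: 10000 cells per well / Medium: DMEM plus 2% serum, read in PBS / Reagent: labelled fibronectin 24 nM / Dosing: single dose, pinned / Times: 1 h cell attachment, overnight exposure to compound and label / Signal: fluorescence, ex 485 nm, em 525 nm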
ERp5 inh = ERp5 (human) disulfide isomerase inhibition; AID 651711; 350,000 tested, 0.05% active; inhibition, % at 9.99 µM; ERp5 insulin aggregation, absorbance 650 nm, 90 min; Q15084;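 active = mean replicate inhibition above about 25%, with every replicate also reaching it, limit read from the data, passing the limit was not always enough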
ARNT TACC3 PPI = ARNT/TACC3 interaction disruption; AlphaScreen His-ARNT PAS-B/GST-TACC3 binding, luminescence; TACC3 fragment carries E629A point mutation; 390,000 tested, 0.66% active; inhibition, % at 9.99 µM; AID 623870; Q9Y6A5;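 active = mean inhibition of replicates at least 50% and at least half of replicates each reaching 50%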
PDI turbidity = PDI (human) enzyme inhibition | P07237 | inhibition, % at 10 µM | PDI insulin aggregation turbidity, A650, 90 min | 350,000 tested, 0.052% active;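 active = mean inhibition across replicates of 30% or more, whatever share of single replicates reach that level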
AF4-AF9 inh = MLL-AF4/AF9 protein interaction inhibition | inhibition, % at 10 µM | AlphaScreen, biotin-AF4 peptide binding to FLAG-AF9 | P42568 | 350,000 tested, 0.47% active | AID 651704;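 active = every replicate reaching a set inhibition limit, whatever the replicate mean, cut at about 25% in these data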
Target sequence (P42568 whole entry, looked up): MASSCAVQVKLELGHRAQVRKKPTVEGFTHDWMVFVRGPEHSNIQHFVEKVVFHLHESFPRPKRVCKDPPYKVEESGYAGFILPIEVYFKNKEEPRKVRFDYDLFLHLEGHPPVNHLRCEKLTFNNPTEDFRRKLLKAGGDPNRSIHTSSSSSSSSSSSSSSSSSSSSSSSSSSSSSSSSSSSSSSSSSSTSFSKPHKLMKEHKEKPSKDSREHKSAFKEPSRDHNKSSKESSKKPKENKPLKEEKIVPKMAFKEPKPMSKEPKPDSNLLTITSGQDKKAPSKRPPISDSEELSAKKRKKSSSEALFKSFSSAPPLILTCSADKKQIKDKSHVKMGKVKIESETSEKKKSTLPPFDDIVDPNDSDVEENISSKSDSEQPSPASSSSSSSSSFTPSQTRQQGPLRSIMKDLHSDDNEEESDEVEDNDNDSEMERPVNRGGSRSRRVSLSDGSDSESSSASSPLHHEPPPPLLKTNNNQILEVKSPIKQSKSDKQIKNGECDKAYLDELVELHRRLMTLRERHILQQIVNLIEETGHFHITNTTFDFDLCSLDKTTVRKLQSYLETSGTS
Of the large screens only hits and unclear results are named; the others gave an inactive call; ! = not confirmed by another sample.

CC(=O)N1[C@H](CO)[C@H]2c3ccccc3N(S(=O)(=O)c3ccc(F)cc3)C[C@H]21	none (no result: FGF22 binding, FN deposit inh, ERp5 inh, PDI turbidity, AF4-AF9 inh)
CCc1nccn1CCC(=O)N1CCc2c([nH]c3ccccc23)C1CC(C)C (centres undefined)	none
CCc1nc2ccccc2c(C(=O)OCC(=O)Nc2cccc(S(=O)(=O)NC3=NCCCCC3)c2)c1C	none
CCOC(=O)c1csc(NC(=O)c2ccc(OCC)cc2)n1	FGF22 binding 43
COc1ccc(CNCC(O)(c2ccccc2)c2ccccc2)cc1	none
Cc1ccc(-c2cccc(CN3CCN(C(C)C)C(CCO)C3)c2)o1 (centres undefined)	FGF22 binding 43
O=C(COc1ccccc1C(=O)O)Nc1ccc(SC(F)F)cc1	FGF22 binding 43
Cc1ccc(Cn2c(=O)sc3ccccc3c2=O)cc1	none (no result: FGF22 binding, FN deposit inh, ERp5 inh, AF4-AF9 inh)
CC(C(=O)Nc1ccccc1C(=O)O)n1c(C(F)(F)F)nc2ccccc21 (centres undefined)	FGF22 binding 43.1
CCC(=O)N1CC2(C1)CN(CC1CCCCC1)[C@@H](CO)c1c2c2ccc(OC)cc2n1C	none (no result: FN deposit inh, ARNT TACC3 PPI, PDI turbidity)
Cc1ccc(CNC(=O)COC(=O)c2cccnc2Cl)cc1	FGF22 binding 43
CCOc1ccc(NC(=O)CN(C)C(=O)c2cc([N+](=O)[O-])ccc2Sc2ccccc2)cc1OCC	FGF22 binding 18.6
COc1ccc(C(=O)CC(=O)c2ccccc2O)cc1OC	FGF22 binding 56.4
O=c1cnnc(N/N=C/c2cccs2)[nH]1	ARNT TACC3 PPI 62
Cc1cccn2cc(-c3cc4ccccc4oc3=O)nc12	FGF22 binding 43
COc1cccc(/C=N/NC(=O)c2cnccn2)c1O	ARNT TACC3 PPI 58
O=c1nc(N/N=C/c2c[nH]c3ccccc23)cn[nH]1	none
O=C(C[C@H]1C=C[C@@H](NC(=O)c2cccnc2)[C@H](CO)O1)NCc1ccncn1	none (no result: FGF22 binding, ARNT TACC3 PPI, PDI turbidity)
Nc1ccc(S(=O)(=O)NCc2ccccn2)cc1	none
COCCNC(=O)c1noc2c1CCc1cc(OC)ccc1-2	none (no result: FGF22 binding, FN deposit inh, ERp5 inh, AF4-AF9 inh)
COC(=O)Cn1cnc2sc3c(c2c1=O)CCCC3	FGF22 binding 43
C[C@@H]1CCCCO[C@@H](CN(C)C(=O)c2ccccc2)[C@@H](C)CN([C@@H](C)CO)C(=O)c2cc(NC(=O)c3ccccc3)ccc2O1	none (no result: PDI turbidity)
COc1ccc(NC(=O)Nc2ccc3c(c2)C(=O)N([C@H](C)CO)C[C@@H](C)[C@@H](CN(C)C(=O)Nc2ccc(F)cc2)O3)cc1	none (no result: FGF22 binding, FN deposit inh, PDI turbidity)
CC(=O)Nc1cccc(-c2ccnc3c2CC(C(=O)NCc2ccc(N(C)C)cc2)O3)c1 (centres undefined)	AF4-AF9 inh 31 (no result: FN deposit inh, ARNT TACC3 PPI)
O=C(CSc1nc2ccccc2s1)N/N=C/c1ccccc1C(=O)O	none
O=C(C[C@@H]1C[C@H]2c3cc(NC(=O)Nc4ccccc4F)ccc3O[C@H]2[C@H](CO)O1)NCC(F)(F)F	ERp5 inh 84! (no result: ARNT TACC3 PPI)
CCn1c(-c2ccccc2)csc1=Nc1ccc(O)cc1	AF4-AF9 inh 49
Cn1cnnc1Sc1cc(N2CCN(S(=O)(=O)c3ccccc3)CC2)ccc1[N+](=O)[O-]	FGF22 binding 45
Cc1cccc(-n2c(O)c(C=NC3CCS(=O)(=O)C3)c3ccccc3c2=O)c1 (centres undefined)	none (no result: FGF22 binding, FN deposit inh, ERp5 inh, AF4-AF9 inh)
O=C(COC(=O)c1ccc2ccccc2n1)Nc1cccc(S(=O)(=O)NC2=NCCCCC2)c1	FGF22 binding 43.2
CCOc1cc(C2NC(=O)NC(C)=C2C(=O)OCc2ccccc2)ccc1O (centres undefined)	ARNT TACC3 PPI 44 (no result: FN deposit inh)
C[C@H]1CN([C@@H](C)CO)C(=O)c2cc(NC(=O)Nc3ccc(C(F)(F)F)cc3)ccc2O[C@@H]1CN(C)Cc1ccccc1	FGF22 binding 27 (no result: FN deposit inh, PDI turbidity)
COc1ccc([C@H]2CC(=O)C=C(c3ccc4c(c3)OCO4)C2)cc1OC	FGF22 binding 4.0
O=C(NN=Cc1ccc2c(c1)OCO2)C1CC1	FGF22 binding 43.3
CCN(C(=O)CSc1nnc(Nc2cccc(C)c2C)s1)C1CCS(=O)(=O)C1 (centres undefined)	none
Cc1ccc(Nc2n[nH]c(=S)s2)cc1F	FGF22 binding 46
CC(C)NC(=O)Nc1cccc2c1O[C@H](CN(C)Cc1ccc(Oc3ccccc3)cc1)[C@H](C)CN([C@@H](C)CO)C2=O	none (no result: FN deposit inh, PDI turbidity)
CCOc1ccccc1NC(=O)c1nc(-c2ccccc2)oc1C	FGF22 binding 43
C[C@@H]1CCCCO[C@@H](CN(C)C(=O)C2CCCCC2)[C@@H](C)CN([C@H](C)CO)C(=O)c2cc(NC(=O)c3ccncc3)ccc2O1	none (no result: FN deposit inh, PDI turbidity)
O=C(NC(c1ccccc1)c1ccccc1)c1cccc(S(=O)(=O)NCc2ccccc2)c1	ARNT TACC3 PPI active
COc1cc(/C=N/NC(=O)c2cccnc2)ccc1OCC(=O)Nc1ccccc1Cl	FGF22 binding 43
O=[N+]([O-])c1cc(Cc2ccccc2)cc(C=Nc2ccc(N3CCOCC3)cc2)c1O	none (no result: FGF22 binding, FN deposit inh, ERp5 inh, AF4-AF9 inh)
CCSS(=O)(=O)c1cccc2cccnc12	ARNT TACC3 PPI 65
O=C(CSc1nc2ccccc2[nH]1)NCc1ccc(F)cc1	FGF22 binding 43
Cc1cccc(S(=O)(=O)N2CC[C@@H]3[C@@H](CO)Nc4ccc(C#Cc5ccccc5F)cc4[C@@H]32)c1	none (no result: PDI turbidity)
CCC(=O)N1[C@H](CO)[C@@H](c2ccccc2-c2cccc(C)c2)[C@@H]1C#N	none (no result: ARNT TACC3 PPI, PDI turbidity)
CN1CCc2c1nc1ccccc1c2N=C1CCCN1Cc1ccccc1	FGF22 binding 43 (no result: ARNT TACC3 PPI)
CN(C)CCCN(C(=O)CCc1ccccc1)c1nc2ccc(Br)cc2s1	AF4-AF9 inh 26.2
Cc1noc(C)c1NC(=O)N(C)C[C@@H]1Oc2ccc(NS(=O)(=O)c3c(C)noc3C)cc2CC(=O)N([C@H](C)CO)C[C@H]1C	none (no result: PDI turbidity)
Cc1cc(=O)[nH]c(N/N=C/c2ccccc2Cl)n1	none
COc1ccc(OCC(=O)Nc2ccc(N3CCCCC3)cc2)cc1	none
CCc1ccc(S(=O)(=O)/N=C2\C=C(NS(=O)(=O)c3ccccc3)C(=O)c3ccccc32)cc1	none
COc1ccc(S(=O)(=O)Nc2cccc3c2O[C@H](CN(C)Cc2ccc(C(=O)Nc4ccccc4N)cc2)[C@@H](C)CN([C@@H](C)CO)C3=O)cc1	none (no result: FN deposit inh, ERp5 inh, ARNT TACC3 PPI, PDI turbidity, AF4-AF9 inh)
S=c1c2c(nc3nc[nH]n13)CCC2	ARNT TACC3 PPI 35
